Key:
DU-145 = experiment: Cytotoxicity against human DU145 cells after 72 hrs by MTT assay; assay type: functional, cell-based; details: DU-145, 72 h
Method in brief: (§1)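 Antiproliferative screen on cancer lines PC3, DU145, SKOV3 and A549 and on normal human WI-38 fibroblasts. Paclitaxel was the positive control and DMSO the negative control. IC50 in μM reported as the mean of duplicate measurements.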

A549 = experiment: Cytotoxicity against human A549 cells after 72 hrs by MTT assay; assay type: functional, cell-based; details: A549, 72 h; method in brief: as §1
SK-OV-3 = experiment: Cytotoxicity against human SKOV3 cells after 72 hrs by MTT assay; assay type: functional, cell-based; details: SK-OV-3, 72 h; method in brief: as §1
PC-3 = experiment: Cytotoxicity against human PC3 cells after 72 hrs by MTT assay; assay type: functional, cell-based; details: PC-3, 72 h; method in brief: as §1
WI-38 = experiment: Cytotoxicity against human WI38 cells after 72 hrs by MTT assay; assay type: cell-based; details: WI-38, 72 h; method in brief: as §1

## C=CC(=C)CC[C@]1(C)[C@H]2C[C@H](OC(C)=O)C=C3[C@@H](OCC)O[C@H](OC(C)=O)[C@@]32[C@H](OC)C[C@@H]1C
DU-145
  IC50: 51.7 µM
A549
  IC50: 45.2 µM
SK-OV-3
  IC50: 99.8 µM
PC-3
  IC50: 46.4 µM
WI-38
  IC50: 57.6 µM

## C=CC(=C)CC[C@]1(C)[C@H]2C[C@@H](OC(C)=O)C=C3[C@H](OC(C)=O)O[C@H](OC(C)=O)[C@@]32[C@H](OC)C[C@@H]1C
DU-145
  IC50: 4.3 µM
A549
  IC50: 7.1 µM
SK-OV-3
  IC50: 6.2 µM
PC-3
  IC50: 4.7 µM
WI-38
  IC50: 13.3 µM

## C=CC(=C)CC[C@]1(C)[C@H]2C[C@H]3C[C@@H]4[C@H](OC(C)=O)O[C@H](O3)[C@@]42CC[C@@H]1C
DU-145
  IC50: 13.3 µM
A549
  IC50: 19.7 µM
SK-OV-3
  IC50: 30.6 µM
PC-3
  IC50: 6.2 µM
WI-38
  IC50: 41 µM

## C=CC(=C)CC[C@]1(C)[C@H]2C[C@H]3C[C@@H]4[C@@H](OC(C)=O)O[C@H](O3)[C@@]42CC[C@@H]1C
DU-145
  IC50: 14.1 µM
A549
  IC50: 24 µM
SK-OV-3
  IC50: 36.2 µM
PC-3
  IC50: 5.6 µM
WI-38
  IC50: 51 µM

## C=CC(=C)CC[C@]1(C)[C@H]2C[C@H](O)C[C@@H]3[C@H](OC(=O)CCC)O[C@H](OC(C)=O)[C@@]32CC[C@@H]1C
DU-145
  IC50: 67.2 µM
A549
  IC50: 13.9 µM
SK-OV-3
  IC50: 25.3 µM
PC-3
  IC50: 7.2 µM
WI-38
  IC50: 58.1 µM

## C=CC(=C)CC[C@]1(C)[C@H]2C[C@H](OC(=O)C(C)CC)C=C3[C@@H](OCC)O[C@H](OC(C)=O)[C@@]32[C@H](O)C[C@@H]1C (relative stereo)
DU-145
  IC50: 14.8 µM
A549
  IC50: 49.8 µM
SK-OV-3
  IC50: 15.3 µM
PC-3
  IC50: 46.9 µM
WI-38
  IC50: 60.2 µM

## C=CC(=C)CC[C@]1(C)[C@H]2CC(=O)C=C3[C@H](OC(C)=O)O[C@H](OC(C)=O)[C@@]32[C@H](OC)C[C@@H]1C (relative stereo)
DU-145
  IC50: 5.6 µM
A549
  IC50: 13.3 µM
SK-OV-3
  IC50: 17.6 µM
PC-3
  IC50: 6.5 µM
WI-38
  IC50: 20.3 µM

## C=CC(=C)CC[C@]1(C)[C@H]2CC(=O)C=C3[C@H](OC(=O)CCC)O[C@H](OC(C)=O)[C@@]32[C@H](OC)C[C@@H]1C (relative stereo)
DU-145
  IC50: 7.2 µM
A549
  IC50: 11.3 µM
SK-OV-3
  IC50: 7.2 µM
PC-3
  IC50: 4.6 µM
WI-38
  IC50: 14.8 µM

## C=C(C)[C@@H](C)C[C@@H](O)[C@@H](C)[C@H]1CC[C@@]2(C)[C@@H]3CCC4=C(C[C@]35O[C@@H]5C[C@]12C)C(=O)C=CC4(C)C (relative stereo)
DU-145
  IC50: 26.1 µM
A549
  IC50: 37.7 µM
SK-OV-3
  IC50: 73.8 µM
PC-3
  IC50: 22.5 µM
WI-38
  IC50: 78.4 µM

## C=CC(=C)CC[C@]1(C)[C@H](C)CC[C@@]23[C@@H](OC(C)=O)O[C@H](OC(C)=O)[C@@H]2C[C@H](O)C[C@@H]13 (relative stereo)
DU-145
  IC50: 6.6 µM
A549
  IC50: 15.2 µM
SK-OV-3
  IC50: 17.9 µM
PC-3
  IC50: 8.2 µM
WI-38
  IC50: 26.3 µM

## C=CC(=C)CC[C@]1(C)[C@H]2C[C@H](OC(=O)C(C)CC)C=C3[C@H](OC(C)=O)O[C@@H](OC(C)=O)[C@@]32[C@H](OC)C[C@@H]1C (relative stereo)
DU-145
  IC50: 4.8 µM
A549
  IC50: 7.9 µM
SK-OV-3
  IC50: 7.2 µM
PC-3
  IC50: 5.6 µM
WI-38
  IC50: 13.3 µM

## C=CC(=C)CC[C@]1(C)[C@H]2C[C@@H](OC(C)=O)C[C@@H]3[C@H](OC(C)=O)O[C@H](OC(C)=O)[C@@]32CC[C@@H]1C (relative stereo)
DU-145
  IC50: 20 µM
A549
  IC50: 66.2 µM
SK-OV-3
  IC50: 38.2 µM
PC-3
  IC50: 36.1 µM
WI-38
  IC50: 56.9 µM

## C=CC(=C)CC[C@]1(C)[C@H]2C[C@@H](O)C[C@@H]3[C@H](OC(=O)CCC)O[C@H](OC(C)=O)[C@@]32CC[C@@H]1C (relative stereo)
DU-145
  IC50: 5.8 µM
A549
  IC50: 16.2 µM
SK-OV-3
  IC50: 10.2 µM
PC-3
  IC50: 6.3 µM
WI-38
  IC50: 21.1 µM

## C=CC(=C)CC[C@]1(C)[C@H]2C[C@@H](OC(C)=O)C=C3[C@@H](OCC)O[C@H](OC(C)=O)[C@@]32[C@H](OC)C[C@@H]1C (relative stereo)
DU-145
  IC50: 47.2 µM
A549
  IC50: 53.3 µM
SK-OV-3
  IC50: 35.9 µM
PC-3
  IC50: 34.2 µM
WI-38
  IC50: 55.7 µM

## C=CC(=C)CC[C@]1(C)[C@H]2C[C@H](OC(=O)C(C)CC)C=C3[C@H](OC(C)=O)O[C@H](OC(C)=O)[C@@]32[C@H](O)C[C@@H]1C (relative stereo)
DU-145
  IC50: 4.3 µM
A549
  IC50: 5.7 µM
SK-OV-3
  IC50: 5.1 µM
PC-3
  IC50: 4.5 µM
WI-38
  IC50: 9.8 µM

## C=CC(=C)CC[C@]1(C)[C@H]2C[C@H](OC(=O)C(C)CC)C=C3[C@H](OC(=O)CCC)O[C@H](OC(C)=O)[C@@]32[C@H](O)C[C@@H]1C (stereo partly drawn) [CASEAMEMBRIN A]
DU-145
  IC50: 5 µM
A549
  IC50: 15.7 µM
SK-OV-3
  IC50: 8.7 µM
PC-3
  IC50: 10.5 µM
WI-38
  IC50: 19.6 µM

## CC(=O)O[C@H]1C(=O)[C@@]2(C)[C@H]([C@H](OC(=O)c3ccccc3)[C@]3(O)C[C@H](OC(=O)[C@H](O)[C@@H](NC(=O)c4ccccc4)c4ccccc4)C(C)=C1C3(C)C)[C@]1(OC(C)=O)CO[C@@H]1C[C@@H]2O [PACLITAXEL]
DU-145
  IC50: 0.04 µM
PC-3
  IC50: 0.02 µM
WI-38
  IC50: 0.05 µM

— ChEMBL document CHEMBL2417524, “Cytotoxic clerodane diterpenoids from the leaves and twigs of Casearia balansae” (J Nat Prod, 2013)
